From ChEMBL document CHEMBL1147076, “Antitumor activity of MLN8054, an orally active small-molecule inhibitor of Aurora A kinase” (Proc Natl Acad Sci U S A, 2007)
The source made the active and inactive calls. The calls are words filed in the database; no cut-off is given here.

How the values were obtained:
[1] = species on record: Homo sapiens; assay: Activity of human CaMK1 kinase at 1 uM
[2] = test system: PC-3; assay: Cell cycle arrest in human PC3 cells by accumulation at G1 phase at 4 uM after 48 hrs by flow cytometry relative to control; assay type: functional
How it was run: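 DNA content profiles by flow cytometry of PC-3 prostate tumor cells exposed to drug diluted in DMSO for 24 or 48 h. Phase distribution was compared with DMSO-treated control cells.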

[3] = test system: PC-3; assay: Antitumor activity against human PC3 cells xenografted into athymic nude NCR nu/nu mouse at 10 mg/kg, po BID after 21 days relative to control; assay type: functional
How it was run: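 Oral dosing for 21 days in 10% hydroxypropyl-β-cyclodextrin/5% sodium bicarbonate. Caliper volumes, L × W2 × 0.5. TGI = (Δcontrol − Δtreated average volume) × 100/Δcontrol.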

[4] = test system: Mitogen-activated protein kinase 14 (Homo sapiens), Q16539 [T106M]; assay: Activity of human SAPK2a T106M mutant kinase at 1 uM
How it was run: (§1)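 Single-concentration screen across a 226-kinase panel run by an outside provider; test compound at 1 μM with 10 μM ATP in every assay. Other conditions not detailed.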

[5] = target: Mitogen-activated protein kinase kinase kinase 5 (Homo sapiens) (UniProt Q99683); assay: Activity of human ASK1 kinase at 1 uM
[6] = target: Calcium/calmodulin-dependent protein kinase type IV (Homo sapiens) (UniProt Q16566); assay: Activity of human CaMK4 kinase at 1 uM
[7] = target: Phosphatidylinositol 4,5-bisphosphate 3-kinase catalytic subunit gamma isoform (Homo sapiens) (UniProt P48736); assay: Activity of human PI 3-kinase gamma at 1 uM
How it was run: (§2)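 Single-point kinase profiling: each kinase in a 226-kinase panel tested with compound at 1 μM and ATP at 10 μM in every assay, run by an external screening service.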

[8] = target: Serine/threonine-protein kinase PAK 2 (Homo sapiens) (UniProt Q13177); assay: Activity of human PAK2 kinase at 1 uM
How it was run: (§3)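 Single-point screen in a 226-kinase panel run by an outside service. Test compound at 1 μM with ATP at 10 μM in every assay. Other assay conditions are not given.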

[9] = target: cGMP-dependent protein kinase 1 (Homo sapiens) (UniProt Q13976); assay: Activity of human PKG1-beta kinase at 1 uM; how it was run: as §2
[10] = test system: Mus musculus; assay: Toxicity in human PC3 cells xenografted into athymic nude NCR nu/nu mouse assessed as decrease in body weight at 30 mg/kg, BID after 21 days; assay type: organism-based, PC-3; design: dose 30 mg/kg; scale not given: the % may be the effect or the level left; conditions: in vivo, 504 h
How it was run: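 Male athymic nude NCR nu/nu mice were given PC-3 cells (2 × 10^6) s.c. in the right flank. Drug in 10% hydroxypropyl-β-cyclodextrin/5% sodium bicarbonate was given orally twice daily for 21 days. Average loss of initial body weight was recorded on day 21 of treatment.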

[11] = test system: PC-3; assay: Induction of apoptosis in human PC3 cells assessed as PARP cleavage at 4 uM after 24 hrs by Western blot method; assay type: functional, cell-based
[12] = test system: PC-3; assay: Cell cycle arrest in human PC3 cells by accumulation at >4N phase at 4 uM after 48 hrs by flow cytometry relative to control; assay type: functional
[13] = target: Macrophage-stimulating protein receptor (Homo sapiens) (UniProt Q04912); assay: Activity of human Ron kinase at 1 uM; how it was run: as §3
[14] = target: Eukaryotic elongation factor 2 kinase (Homo sapiens) (UniProt O00418); assay: Activity of human eEF-2K kinase at 1 uM; how it was run: as §1
[15] = target: Cyclin-dependent kinase 2/cyclin A (Homo sapiens) (UniProt P24941+P20248+P78396); assay: Activity of human CDK2/cyclin A kinase at 1 uM; assay type: protein-complex assay
[16] = test system: Mus musculus; assay: Toxicity in human HCT116 cells xenografted into athymic nude NCR nu/nu mouse assessed as decrease in neutrophil count at 30 mg/kg, BID after 21 days; assay type: organism-based, HCT-116; design: dose 30 mg/kg; scale not given: the % may be the effect or the level left; conditions: in vivo, 504 h
How it was run: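 Female athymic nude NCR nu/nu mice were given HCT-116 cells (1 × 10^6) s.c. in the right flank. Drug in 10% hydroxypropyl-β-cyclodextrin/5% sodium bicarbonate was given orally (QD or BID) for 21 days. Body weight loss was recorded at the end of treatment, and neutrophil counts were also followed for the BID regimen.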

[17] = target: Serine/threonine-protein kinase Nek3 (Homo sapiens) (UniProt P51956); assay: Activity of human NEK3 kinase at 1 uM; how it was run: as §3
[18] = target: Tyrosine-protein kinase CSK (Homo sapiens) (UniProt P41240); assay: Activity of human CSK kinase at 1 uM; how it was run: as §2
[19] = target: Homeodomain-interacting protein kinase 3 (Homo sapiens) (UniProt Q9H422); assay: Activity of human HIPK3 kinase at 1 uM
[20] = target: Protein kinase C epsilon type (Homo sapiens) (UniProt Q02156); assay: Activity of human PKCepsilon kinase at 1 uM; how it was run: as §2
[21] = target: Tyrosine-protein kinase FRK (Homo sapiens) (UniProt P42685); assay: Activity of human PTK5 kinase at 1 uM; how it was run: as §3
[22] = target: Tyrosine-protein kinase Fer (Homo sapiens) (UniProt P16591); assay: Activity of human Fer kinase at 1 uM; how it was run: as §2
[23] = target: Calcium/calmodulin-dependent protein kinase type II subunit delta (Homo sapiens) (UniProt Q13557); assay: Activity of human CaMK2delta kinase at 1 uM; how it was run: as §2
[24] = target: Tyrosine-protein kinase receptor TYRO3 (Homo sapiens) (UniProt Q06418); assay: Activity of human Rse kinase at 1 uM; how it was run: as §1
[25] = target: SRSF protein kinase 3 (Homo sapiens) (UniProt Q9UPE1); assay: Activity of human MSSK1 kinase at 1 uM
[26] = target: Tyrosine-protein kinase Yes (Homo sapiens) (UniProt P07947); assay: Activity of human Yes kinase at 1 uM; how it was run: as §1
[27] = target: Serine/threonine-protein kinase PLK3 (Homo sapiens) (UniProt Q9H4B4); assay: Activity of human Plk3 kinase at 1 uM; how it was run: as §1
[28] = target: Protein-tyrosine kinase 6 (Homo sapiens) (UniProt Q13882); assay: Activity of human BRK kinase at 1 uM
[29] = target: Protein kinase C zeta type (Homo sapiens) (UniProt Q05513); assay: Activity of human PKCzeta kinase at 1 uM; how it was run: as §3
[30] = target: PAS domain-containing serine/threonine-protein kinase (Homo sapiens) (UniProt Q96RG2); assay: Activity of human PASK kinase at 1 uM; how it was run: as §2
[31] = target: Tyrosine-protein kinase Lyn (Homo sapiens) (UniProt P07948); assay: Activity of human Lyn kinase at 1 uM; how it was run: as §2
[32] = target: cGMP-dependent protein kinase 1 (Homo sapiens) (UniProt Q13976); assay: Activity of human PKG1alpha kinase at 1 uM; how it was run: as §2
[33] = target: RAC-beta serine/threonine-protein kinase (Homo sapiens) (UniProt P31751); assay: Activity of human PKBbeta kinase at 1 uM; how it was run: as §3
[34] = target: Tyrosine-protein kinase ABL2 (Mus musculus) (UniProt Q4JIM5); assay: Activity of mouse Arg kinase at 1 uM; how it was run: as §1
[35] = target: Serine/threonine-protein kinase Nek2 (Homo sapiens) (UniProt P51955); assay: Activity of human NEK2 kinase at 1 uM
[36] = target: Serine/threonine-protein kinase DCLK2 (Homo sapiens) (UniProt Q8N568); assay: Activity of human DCAMKL2 kinase at 1 uM; how it was run: as §2
[37] = target: Protein kinase C theta type (Homo sapiens) (UniProt Q04759); assay: Activity of human PKCtheta kinase at 1 uM; how it was run: as §2
[38] = Inhibition of Abl kinase at 1 uM

Sequence of cGMP-dependent protein kinase 1 (Homo sapiens) (Q13976 whole entry): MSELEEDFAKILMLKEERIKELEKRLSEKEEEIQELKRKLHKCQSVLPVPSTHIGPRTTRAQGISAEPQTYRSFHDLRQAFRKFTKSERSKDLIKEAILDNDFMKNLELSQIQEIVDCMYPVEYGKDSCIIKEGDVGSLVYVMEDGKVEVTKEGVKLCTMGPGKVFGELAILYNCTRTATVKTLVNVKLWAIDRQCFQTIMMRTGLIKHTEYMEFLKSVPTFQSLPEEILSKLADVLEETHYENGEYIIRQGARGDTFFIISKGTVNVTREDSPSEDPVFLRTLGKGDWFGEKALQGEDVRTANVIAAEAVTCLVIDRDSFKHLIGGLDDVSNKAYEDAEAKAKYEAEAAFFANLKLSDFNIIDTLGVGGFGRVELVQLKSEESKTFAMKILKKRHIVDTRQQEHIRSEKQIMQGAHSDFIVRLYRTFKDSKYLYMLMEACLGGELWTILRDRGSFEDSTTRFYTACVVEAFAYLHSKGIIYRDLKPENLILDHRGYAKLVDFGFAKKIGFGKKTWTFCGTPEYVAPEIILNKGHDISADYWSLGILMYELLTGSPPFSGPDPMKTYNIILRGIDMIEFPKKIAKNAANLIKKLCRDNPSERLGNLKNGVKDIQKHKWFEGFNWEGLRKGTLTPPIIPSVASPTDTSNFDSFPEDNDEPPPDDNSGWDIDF
Sequence of SRSF protein kinase 3 (Homo sapiens) (Q9UPE1 whole entry): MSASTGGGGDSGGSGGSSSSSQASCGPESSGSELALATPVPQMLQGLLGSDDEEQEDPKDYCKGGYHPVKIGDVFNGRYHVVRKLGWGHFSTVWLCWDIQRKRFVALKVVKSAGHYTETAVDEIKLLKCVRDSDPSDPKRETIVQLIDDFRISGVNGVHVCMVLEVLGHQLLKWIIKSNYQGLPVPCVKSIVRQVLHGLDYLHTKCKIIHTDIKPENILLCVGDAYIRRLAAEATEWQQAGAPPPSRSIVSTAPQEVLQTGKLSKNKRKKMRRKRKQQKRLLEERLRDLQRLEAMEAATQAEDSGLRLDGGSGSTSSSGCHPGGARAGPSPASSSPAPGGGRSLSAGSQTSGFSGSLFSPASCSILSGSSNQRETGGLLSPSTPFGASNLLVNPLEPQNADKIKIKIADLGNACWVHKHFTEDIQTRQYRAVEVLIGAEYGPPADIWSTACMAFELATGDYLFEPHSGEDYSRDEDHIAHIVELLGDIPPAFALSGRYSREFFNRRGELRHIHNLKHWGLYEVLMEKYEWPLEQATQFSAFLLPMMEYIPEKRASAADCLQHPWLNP
Sequence of Tyrosine-protein kinase Lyn (Homo sapiens) (P07948 2-512 limits assumed): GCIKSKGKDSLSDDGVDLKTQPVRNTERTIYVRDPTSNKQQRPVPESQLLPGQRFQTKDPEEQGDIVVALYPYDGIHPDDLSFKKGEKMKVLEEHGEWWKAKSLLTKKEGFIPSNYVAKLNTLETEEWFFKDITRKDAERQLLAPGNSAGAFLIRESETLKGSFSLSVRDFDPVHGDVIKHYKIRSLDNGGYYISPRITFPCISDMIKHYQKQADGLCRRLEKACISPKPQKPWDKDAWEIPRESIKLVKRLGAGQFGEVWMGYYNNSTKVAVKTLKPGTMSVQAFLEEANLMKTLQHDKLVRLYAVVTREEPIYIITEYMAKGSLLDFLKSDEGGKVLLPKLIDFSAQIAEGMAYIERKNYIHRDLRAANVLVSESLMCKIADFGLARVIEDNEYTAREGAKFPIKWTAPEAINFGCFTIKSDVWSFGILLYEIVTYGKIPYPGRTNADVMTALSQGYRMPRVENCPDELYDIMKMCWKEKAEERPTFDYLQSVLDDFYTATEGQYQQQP
Sequence of Mitogen-activated protein kinase 14 (Homo sapiens), Q16539 [T106M] (Q16539 whole entry T106M): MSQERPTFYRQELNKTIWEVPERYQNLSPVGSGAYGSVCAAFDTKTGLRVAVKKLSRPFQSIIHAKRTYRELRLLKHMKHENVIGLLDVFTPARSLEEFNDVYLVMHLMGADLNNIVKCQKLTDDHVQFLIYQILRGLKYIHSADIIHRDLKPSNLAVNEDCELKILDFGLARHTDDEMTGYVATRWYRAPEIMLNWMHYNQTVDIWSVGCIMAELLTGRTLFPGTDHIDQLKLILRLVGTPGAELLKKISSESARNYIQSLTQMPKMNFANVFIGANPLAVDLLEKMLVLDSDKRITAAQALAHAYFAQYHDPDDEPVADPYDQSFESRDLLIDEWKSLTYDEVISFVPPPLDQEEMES
Sequence of Protein kinase C zeta type (Homo sapiens) (Q05513 whole entry, the tested form may be a part): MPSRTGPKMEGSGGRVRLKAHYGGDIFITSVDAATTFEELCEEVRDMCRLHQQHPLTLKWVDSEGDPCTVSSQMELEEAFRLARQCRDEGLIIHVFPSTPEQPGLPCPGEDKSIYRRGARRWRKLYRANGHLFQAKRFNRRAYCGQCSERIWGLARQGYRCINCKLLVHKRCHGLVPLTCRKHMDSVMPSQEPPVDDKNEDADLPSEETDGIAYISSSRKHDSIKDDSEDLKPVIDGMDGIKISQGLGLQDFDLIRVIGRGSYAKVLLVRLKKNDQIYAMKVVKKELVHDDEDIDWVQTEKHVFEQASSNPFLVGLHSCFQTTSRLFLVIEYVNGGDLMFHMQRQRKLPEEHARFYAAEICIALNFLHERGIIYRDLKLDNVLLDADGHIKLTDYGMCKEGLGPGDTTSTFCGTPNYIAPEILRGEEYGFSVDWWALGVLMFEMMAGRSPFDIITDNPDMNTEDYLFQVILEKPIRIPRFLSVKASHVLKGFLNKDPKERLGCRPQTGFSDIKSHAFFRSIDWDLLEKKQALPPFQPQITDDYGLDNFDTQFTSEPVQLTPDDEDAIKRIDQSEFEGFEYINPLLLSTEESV
Sequence of RAC-beta serine/threonine-protein kinase (Homo sapiens) (P31751 whole entry): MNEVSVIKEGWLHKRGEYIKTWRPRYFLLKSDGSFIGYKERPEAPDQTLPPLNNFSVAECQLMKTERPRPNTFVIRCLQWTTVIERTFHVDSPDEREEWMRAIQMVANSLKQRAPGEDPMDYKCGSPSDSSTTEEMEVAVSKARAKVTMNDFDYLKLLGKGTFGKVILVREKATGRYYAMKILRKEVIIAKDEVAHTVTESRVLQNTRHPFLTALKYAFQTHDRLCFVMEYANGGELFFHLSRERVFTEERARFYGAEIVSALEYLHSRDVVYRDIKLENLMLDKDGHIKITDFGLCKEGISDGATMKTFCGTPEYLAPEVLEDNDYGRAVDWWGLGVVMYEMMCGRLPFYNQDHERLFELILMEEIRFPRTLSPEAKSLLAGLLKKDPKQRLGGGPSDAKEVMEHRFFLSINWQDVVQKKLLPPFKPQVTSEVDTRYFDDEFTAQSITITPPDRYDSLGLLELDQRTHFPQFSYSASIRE
Sequence of Mitogen-activated protein kinase kinase kinase 5 (Homo sapiens) (Q99683 whole entry): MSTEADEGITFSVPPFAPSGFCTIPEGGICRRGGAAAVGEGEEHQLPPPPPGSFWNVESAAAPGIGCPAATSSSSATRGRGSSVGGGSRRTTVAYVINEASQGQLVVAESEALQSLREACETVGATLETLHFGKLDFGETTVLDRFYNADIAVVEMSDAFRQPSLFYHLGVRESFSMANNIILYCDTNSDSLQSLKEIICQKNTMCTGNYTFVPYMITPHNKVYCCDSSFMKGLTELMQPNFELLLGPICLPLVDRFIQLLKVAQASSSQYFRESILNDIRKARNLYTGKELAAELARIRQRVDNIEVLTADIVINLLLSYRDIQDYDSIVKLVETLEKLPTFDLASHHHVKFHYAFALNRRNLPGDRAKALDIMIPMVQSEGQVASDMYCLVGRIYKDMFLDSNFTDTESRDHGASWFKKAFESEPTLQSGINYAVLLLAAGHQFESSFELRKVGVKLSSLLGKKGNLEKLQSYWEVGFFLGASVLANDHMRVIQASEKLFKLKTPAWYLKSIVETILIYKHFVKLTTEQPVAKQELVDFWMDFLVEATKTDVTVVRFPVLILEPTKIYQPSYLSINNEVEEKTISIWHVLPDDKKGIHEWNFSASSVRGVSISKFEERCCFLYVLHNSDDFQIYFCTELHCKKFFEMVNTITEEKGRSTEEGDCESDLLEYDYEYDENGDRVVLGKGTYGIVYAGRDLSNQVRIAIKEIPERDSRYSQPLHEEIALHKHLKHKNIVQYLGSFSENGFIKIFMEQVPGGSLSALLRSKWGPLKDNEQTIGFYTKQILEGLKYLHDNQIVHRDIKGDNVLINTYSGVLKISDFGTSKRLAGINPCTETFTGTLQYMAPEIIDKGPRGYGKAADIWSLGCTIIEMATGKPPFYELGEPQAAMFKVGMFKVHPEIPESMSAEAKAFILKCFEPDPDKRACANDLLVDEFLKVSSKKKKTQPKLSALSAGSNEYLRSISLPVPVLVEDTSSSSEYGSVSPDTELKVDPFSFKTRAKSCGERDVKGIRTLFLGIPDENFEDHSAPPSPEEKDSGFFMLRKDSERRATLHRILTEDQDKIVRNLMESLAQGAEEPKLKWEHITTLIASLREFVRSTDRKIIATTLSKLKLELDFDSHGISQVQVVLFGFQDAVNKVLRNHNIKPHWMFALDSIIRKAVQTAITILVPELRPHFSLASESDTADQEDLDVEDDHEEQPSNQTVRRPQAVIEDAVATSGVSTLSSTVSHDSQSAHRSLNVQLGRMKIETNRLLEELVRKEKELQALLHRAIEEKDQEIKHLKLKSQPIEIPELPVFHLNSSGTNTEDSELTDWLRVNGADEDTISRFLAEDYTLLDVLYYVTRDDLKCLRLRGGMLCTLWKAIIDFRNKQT
Sequence of Calcium/calmodulin-dependent protein kinase type IV (Homo sapiens) (Q16566 whole entry, canonical isoform): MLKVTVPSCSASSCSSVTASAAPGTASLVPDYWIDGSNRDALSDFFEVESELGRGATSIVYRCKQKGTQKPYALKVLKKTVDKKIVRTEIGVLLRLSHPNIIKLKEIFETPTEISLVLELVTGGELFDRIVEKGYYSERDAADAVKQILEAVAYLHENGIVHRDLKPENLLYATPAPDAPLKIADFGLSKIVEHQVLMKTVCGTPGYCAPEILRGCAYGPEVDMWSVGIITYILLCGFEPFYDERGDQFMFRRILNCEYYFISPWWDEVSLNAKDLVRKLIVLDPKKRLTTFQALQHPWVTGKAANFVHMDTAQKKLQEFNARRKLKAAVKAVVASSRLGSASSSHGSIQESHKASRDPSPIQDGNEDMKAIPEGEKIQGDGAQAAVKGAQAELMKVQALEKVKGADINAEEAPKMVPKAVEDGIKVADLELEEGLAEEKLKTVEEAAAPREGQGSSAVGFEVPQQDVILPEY

Compound `O=C(O)c1ccc(Nc2ncc3c(n2)-c2ccc(Cl)cc2C(c2c(F)cccc2F)=NC3)cc1` [MLN-8054] has an Activity [1] of 98%, an Activity [2] of 12.9% and an Activity [3] of 73%. The Activity [4] was 130%, the Activity [5] was 120% and the Activity [6] was 104%. It also gave an Activity [7] of 106%, an Activity [8] of 100% and an Activity [9] of 109%. For the same compound, the Activity [10] was 5.4%, the Activity [11] was “Active” and the Activity [12] was 21.4%. The Activity [13] was 94%, the Activity [14] was 123% and the Activity [15] was 96%. For the same compound, the Activity [16] was 73%, the Activity [17] was 95% and the Activity [18] was 105%. The Activity [19] was 111%, the Activity [20] was 123% and the Activity [21] was 90%. The Activity [22] was 57%, the Activity [23] was 123% and the Activity [24] was 56%. It also gave an Activity [25] of 100%, an Activity [26] of 20% and an Activity [27] of 105%. It also gave an Activity [28] of 104%, an Activity [29] of 99% and an Activity [30] of 114%. The Activity [31] was 46%, the Activity [32] was 103% and the Activity [33] was 104%. It also gave an Activity [34] of 63%, an Activity [35] of 110% and an Activity [36] of 103%. For the same compound, the Activity [37] was 112% and the inhibition [38] was 76%.
